# Laboratory results from ChEMBL document CHEMBL4138150, “Quinoline derivatives bearing pyrazole moiety: Synthesis and biological evaluation as possible antibacterial and antifungal agents” (2018).
# Key:
# Assay type in all cases: functional
# Klebsiella pneumoniae [1] = assay: Antimicrobial activity against Klebsiella pneumoniae RCMB 010093 assessed as diameter of zone inhibition at 5 mg/ml after 24 hrs by agar well diffusion assay; details: RCMB 010093, 24 h, read-out: DIZ
# How it was run: (§1)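 Agar well diffusion: 100 µL of 1 x10^8 CFU/mL bacteria was spread on nutrient agar. 10 mm wells received 100 µL of compound at 5 mg/mL in DMSO, or ampicillin or gentamycin standards at 1 mg/mL. DMSO served as negative control. Plates were incubated 24 h at 37 °C. Inhibition zone diameter (mm) was measured as the mean of triplicates.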
# Aspergillus clavatus [2] = assay: Antimicrobial activity against Aspergillus clavatus RCMB 02593 assessed as diameter of zone inhibition at 5 mg/ml after 72 hrs by agar well diffusion assay; details: RCMB 02593, 72 h, read-out: DIZ
# How it was run: (§2)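 Fungi (1 x10^6 CFU/mL, 100 µL) were spread on Sabouraud dextrose agar. 10 mm wells were loaded with 100 µL of test solution at 5 mg/mL in DMSO, or amphotericin B standard at 1 mg/mL. A DMSO negative control was included. Plates were incubated 72 h at 28 °C. Inhibition zone diameter (mm) was recorded as the average of triplicate runs.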
# Aspergillus fumigatus [3] = assay: Antimicrobial activity against Aspergillus fumigatus RCMB 02564 assessed as diameter of zone inhibition at 5 mg/ml after 72 hrs by agar well diffusion assay; details: RCMB 02564, 72 h, read-out: DIZ; how it was run: as §2
# Bacillus subtilis [4] = assay: Antimicrobial activity against Bacillus subtilis RCMB 010063 assessed as diameter of zone inhibition at 5 mg/ml after 24 hrs by agar well diffusion assay; details: RCMB 010063, 24 h, read-out: DIZ; how it was run: as §1
# Staphylococcus aureus [5] = assay: Antimicrobial activity against Staphylococcus aureus RCMB 010027 assessed as diameter of zone inhibition at 5 mg/ml after 24 hrs by agar well diffusion assay; details: RCMB 010027, 24 h, read-out: DIZ; how it was run: as §1
# Proteus vulgaris [6] = assay: Antimicrobial activity against Proteus vulgaris RCMB 010085 assessed as diameter of zone inhibition at 5 mg/ml after 24 hrs by agar well diffusion assay; details: RCMB 010085, 24 h, read-out: DIZ; how it was run: as §1
# Candida albicans [7] = assay: Antimicrobial activity against Candida albicans RCMB 05035 assessed as diameter of zone inhibition at 5 mg/ml after 72 hrs by agar well diffusion assay; details: RCMB 05035, 72 h, read-out: DIZ; how it was run: as §2
# [8] = test system: Staphylococcus epidermidis; assay: Antimicrobial activity against Staphylococcus epidermidis RCMB 010024 assessed as diameter of zone inhibition at 5 mg/ml after 24 hrs by agar well diffusion assay; details: RCMB 010024, 24 h, read-out: DIZ; how it was run: as §1
# Shigella flexneri [9] = assay: Antimicrobial activity against Shigella flexneri RCMB 0100542 assessed as diameter of zone inhibition at 5 mg/ml after 24 hrs by agar well diffusion assay; details: RCMB 0100542, 24 h, read-out: DIZ; how it was run: as §1
# Aspergillus clavatus [10] = assay: Antimicrobial activity against Aspergillus clavatus RCMB 02593 after 72 hrs by macro-tube dilution technique; details: RCMB 02593, 72 h
# How it was run: (§3)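 Twofold macro-tube dilution following NCCLS guidance, run in malt extract broth. 10 mg compound in 2.0 mL DMSO in tube 1 was serially diluted 1:1 through tube 14 into 1.0 mL broth; tube 15 was the control. Culture was suspended to turbidity in 5.0 mL broth, 0.2 mL was diluted into 40 mL, and 1.0 mL was added per tube. Incubation was 72 h at 30 °C. MIC was the lowest concentration with no growth.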
# Shigella flexneri [11] = assay: Antimicrobial activity against Shigella flexneri RCMB 0100542 after overnight incubation by macro-tube dilution technique
# How it was run: (§4)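 Macro-tube twofold dilution following NCCLS guidance, run in nutrient broth. The first tube held 10 mg compound in 2.0 mL DMSO and was serially halved 1:1 into 1.0 mL broth through tube 14; tube 15 was the control. The inoculum was suspended to turbidity in 5.0 mL broth, 0.2 mL was diluted into 40 mL, and 1.0 mL was added per tube. Tubes were incubated overnight at 37 °C. MIC was the lowest concentration with no growth.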
# Staphylococcus aureus [12] = assay: Antimicrobial activity against Staphylococcus aureus RCMB 010027 after overnight incubation by macro-tube dilution technique; how it was run: as §4
# Proteus vulgaris [13] = assay: Antimicrobial activity against Proteus vulgaris RCMB 010085 after overnight incubation by macro-tube dilution technique; how it was run: as §4
# Aspergillus fumigatus [14] = assay: Antimicrobial activity against Aspergillus fumigatus RCMB 02564 after 72 hrs by macro-tube dilution technique; details: RCMB 02564, 72 h; how it was run: as §3
# Klebsiella pneumoniae [15] = assay: Antimicrobial activity against Klebsiella pneumoniae RCMB 010093 after overnight incubation by macro-tube dilution technique; how it was run: as §4
# [16] = test system: Staphylococcus epidermidis; assay: Antimicrobial activity against Staphylococcus epidermidis RCMB 010024 after overnight incubation by macro-tube dilution technique; how it was run: as §4
# Candida albicans [17] = assay: Antimicrobial activity against Candida albicans RCMB 05035 after 72 hrs by macro-tube dilution technique; details: RCMB 05035, 72 h; how it was run: as §3
# Bacillus subtilis [18] = assay: Antimicrobial activity against Bacillus subtilis RCMB 010063 after overnight incubation by macro-tube dilution technique; how it was run: as §4
Structure (SMILES),zone of inhibition at 5000 µg/mL (Klebsiella pneumoniae [1]) [mm],zone of inhibition at 5000 µg/mL (Aspergillus clavatus [2]) [mm],zone of inhibition at 5000 µg/mL (Aspergillus fumigatus [3]) [mm],zone of inhibition at 5000 µg/mL (Bacillus subtilis [4]) [mm],zone of inhibition at 5000 µg/mL (Staphylococcus aureus [5]) [mm],zone of inhibition at 5000 µg/mL (Proteus vulgaris [6]) [mm],zone of inhibition at 5000 µg/mL (Candida albicans [7]) [mm],zone of inhibition at 5000 µg/mL [8] [mm],zone of inhibition at 5000 µg/mL (Shigella flexneri [9]) [mm],MIC (Aspergillus clavatus [10]) [µg/mL],MIC (Shigella flexneri [11]) [µg/mL],MIC (Staphylococcus aureus [12]) [µg/mL],MIC (Proteus vulgaris [13]) [µg/mL],MIC (Aspergillus fumigatus [14]) [µg/mL],MIC (Klebsiella pneumoniae [15]) [µg/mL],MIC [16] [µg/mL],MIC (Candida albicans [17]) [µg/mL],MIC (Bacillus subtilis [18]) [µg/mL]
COc1ccc(C2=NN(c3ccccc3)C(c3ccc(Oc4ccc5ccccc5n4)cc3)C2)cc1 (stereo not given),15.9,14.5,16.2,0,12.1,13.5,11.6,13.1,14.4,,,,,,,,,
N#Cc1c(-c2cccc(Cl)c2)nn(-c2ccc3ccccc3n2)c1N,0,13.2,12.3,13.3,10.3,0,15.2,11.6,0,,,,,,,,,
CSc1nn(-c2ccc3ccccc3n2)c(N)c1C#N,15.3,15.9,15.7,19.8,18.9,12.3,16.8,16.2,16.2,,,,,,,,,
Clc1ccc(-c2nn(-c3ccccc3)cc2/C=N/Nc2ccc3ccccc3n2)cc1,22.9,19.8,21.5,27.6,24.5,21.4,24.9,25.7,21.8,7.81,3.9,0.97,3.9,15.6,3.9,3.9,3.9,0.97
Cc1nn(-c2ccc3ccccc3n2)c(N)c1C#N,15.7,18.3,16.8,20.9,19.2,11.6,20.4,20.6,15.9,7.8,31.2,3.9,500,15.6,31.2,0.98,1.95,0.98
Clc1ccccc1C1CC(c2ccc(Oc3ccc4ccccc4n3)cc2)=NN1c1ccccc1 (stereo not given),13.3,0,12.3,16.4,14.8,12.4,9.3,0,0,,,,,,,,,
Cc1ccc(-c2nn(-c3ccccc3)cc2/C=N/Nc2ccc3ccccc3n2)cc1,17.6,18.3,20.5,22.4,20.3,16.2,22.1,20.7,18.3,7.81,7.81,1.95,31.2,0.98,7.81,0.98,0.49,0.49
